We go through 3 molecules from ChEMBL document CHEMBL1138928, “Toward orthopoxvirus countermeasures: a novel heteromorphic nucleoside of unusual structure” (J Med Chem, 2006).

Each structure is given as a SMILES string.

Assay [1] concerns Cowpox virus. Put plainly: Antiviral activity against cowpox virus in HFF cells by plaque reduction assay. Format: functional, organism-based. Background: Plaques are areas of infected cells; plaque reduction assays count them against a control.
Assay [2] concerns Cowpox virus. Put plainly: Antiviral activity against TK- cowpox virus TK:GFP lacZ in HFF cells. It counts as functional, organism-based.
The test system of assay [3] is Cowpox virus. Put plainly: Antiviral activity against TK+ cowpox virus delta crmA in HFF cells. Format: functional, organism-based.
Another assay deals with HFF. Put plainly: Cytotoxicity against HFF cells by neutral red uptake assay. To be noted: Homo sapiens. It counts as functional. The procedure, abridged: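 Uninfected HFF cells are incubated with various drug concentrations for 7 days at 37 °C. Viability is read by Neutral Red uptake. CC50 is the concentration that reduces uptake by 50%.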
A further assay relates to Vaccinia virus. Put plainly: Antiviral activity against vaccinia virus in HFF cells by plaque reduction assay. It counts as functional, organism-based. The conditions noted are these: Orthopoxvirus vaccinia.

With `O=c1[nH]c(=O)n([C@H]2C[C@H](O)[C@@H](CO)O2)cc1I` [IDOXURIDINE], the half-maximal effective concentration (EC50) (usually the concentration that produces a half-maximal response) with Cowpox virus [1] amounted to 2000 nM; in the assay with Cowpox virus [2] it was 27 µM; in the assay on Cowpox virus [3] it was 400 nM; in the assay with Vaccinia virus, 6 µM. The CC50 (commonly the concentration that lowers cell viability or growth by half) with HFF was over 260 µM.
For the molecule `Nc1ccn(C[C@@H](CO)OCP(=O)(O)O)c(=O)n1` [CIDOFOVIR], the EC50 in the assay on Cowpox virus [1] is 40000 nM; in the assay with Cowpox virus [2], 5.2 µM; in the assay on Cowpox virus [3], 3300 nM; in the assay on Vaccinia virus, 24 µM. This molecule also displayed a CC50 with HFF of over 317 µM.
On to `N#CC1=C(N)OC2=C(C(=O)CCC2)C1c1cn([C@H]2C[C@@H](O)[C@@H](CO)O2)c(=O)[nH]c1=O` (stereo not given in full), for which the EC50 stood at 2000 nM in the assay on Cowpox virus [1], 28 µM with Cowpox virus [2], 800 nM in the assay with Cowpox virus [3] and 4.6 µM in the assay with Vaccinia virus. Further, in the assay on HFF, the CC50 was over 300 µM.
